Data: ChEMBL document CHEMBL2151006 (Eur J Med Chem, 2012)
pEC50, pKi: −log10 of the molar value.

Legend:
Cannabinoid receptor 1 [1] = target: T1, Cannabinoid receptor 1 (Homo sapiens, UniProt P21554); experiment: biochemical; assay type: cell-based, HEK293
Homo sapiens = species: Homo sapiens; experiment: Selectivity index, ratio of Ki for human recombinant CB1 receptor to Ki for human recombinant CB2 receptor
Cannabinoid receptor 2 [2] = target: T2, Cannabinoid receptor 2 (Homo sapiens, UniProt P34972); experiment: Displacement of [3H]CP55940 from human recombinant CB2 receptor transfected in HEK cell membranes; parameters: species or system HEK293
T2 sequence (P34972 whole entry): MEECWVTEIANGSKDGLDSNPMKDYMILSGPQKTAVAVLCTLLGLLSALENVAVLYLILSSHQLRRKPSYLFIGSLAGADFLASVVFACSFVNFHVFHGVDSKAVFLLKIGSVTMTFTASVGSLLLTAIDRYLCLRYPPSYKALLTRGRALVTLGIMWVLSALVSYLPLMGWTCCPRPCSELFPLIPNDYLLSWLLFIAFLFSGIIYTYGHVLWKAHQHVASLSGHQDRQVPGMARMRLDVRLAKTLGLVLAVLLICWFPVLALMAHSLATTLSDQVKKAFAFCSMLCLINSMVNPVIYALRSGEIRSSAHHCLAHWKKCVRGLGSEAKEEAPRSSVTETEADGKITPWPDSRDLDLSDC

Cannabinoid receptor 2 [3] = target: T2, Cannabinoid receptor 2; experiment: Agonist activity at human CB2 receptor transfected in CHO cell membranes by [35S]GTPgammaS binding assay; assay type: functional
CYP3A4 = CYP3A4 (Homo sapiens, UniProt P08684); experiment: Metabolic stability assessed as human recombinant CYP3A4-mediated drug metabolism by measuring compound remaining after 1 hr; assay type: ADME; settings: read-out: Drug metabolism
Sequence of CYP3A4 (P08684 whole entry): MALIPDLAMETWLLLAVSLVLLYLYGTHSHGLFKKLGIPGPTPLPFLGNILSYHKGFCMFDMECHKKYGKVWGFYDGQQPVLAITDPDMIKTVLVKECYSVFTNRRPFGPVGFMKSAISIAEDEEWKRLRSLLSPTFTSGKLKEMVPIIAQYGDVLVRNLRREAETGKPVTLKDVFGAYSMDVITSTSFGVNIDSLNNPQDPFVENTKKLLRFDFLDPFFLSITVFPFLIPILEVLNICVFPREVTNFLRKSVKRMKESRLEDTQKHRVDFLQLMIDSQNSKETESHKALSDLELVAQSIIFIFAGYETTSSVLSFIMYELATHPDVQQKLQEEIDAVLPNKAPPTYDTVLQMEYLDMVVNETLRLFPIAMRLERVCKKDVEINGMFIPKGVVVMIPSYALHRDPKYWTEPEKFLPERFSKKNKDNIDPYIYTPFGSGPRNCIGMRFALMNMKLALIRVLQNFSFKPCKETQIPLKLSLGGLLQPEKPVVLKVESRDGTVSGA
Method in brief: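 Recombinant hCYP3A4 at 20 pmol/mL in 100 mM phosphate pH 7.4 with 1 mM EDTA, […]. Incubation was 1 h at 37 °C with or without NADPH regenerating system, then stopped with cold acetonitrile. Percent remaining is the MS peak area with NADPH over that without, ×100.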

[4] = Metabolic stability in rat plasma assessed as compound remaining measured at 3 hrs; assay type: ADME, cell-free; settings: read-out: Stability
Method in brief: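 Fresh rat plasma was spiked with compound and incubated at 37 °C with gentle agitation, in duplicate. Samples were taken at 0, 30 min and 3 h and proteins precipitated with acetonitrile. LC-ESI+-MS/MS in MRM mode; percent remaining is peak area relative to time 0.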

[5] = Intrinsic clearance in human liver microsomes; assay type: ADME, Microsome; settings: read-out: CLH
[6] = Intrinsic clearance in rat liver microsomes; assay type: ADME, Microsome; settings: read-out: CLH
MDR1 [7] = experiment: Apparent permeability across apical to basolateral side in human MDR1 transfected MDCK2 cells at 10 uM after 2 hrs; assay type: ADME, cell-based, Canis lupus familiaris, MDCK-II; settings: dog, MDCK-MDR1
MDR1 [8] = experiment: Efflux ratio of permeability from basolateral to apical side over apical to basolateral side in human MDR1 transfected MDCK2 cells at 10 uM after 2 hrs; assay type: ADME, cell-based, Canis lupus familiaris, MDCK-II; settings: dog, MDCK-MDR1
Cannabinoid receptor 2 [9] = target: T2, Cannabinoid receptor 2; settings: CHO, 0.001 to 10 uM
Cannabinoid receptor 1 [10] = target: T1, Cannabinoid receptor 1; experiment: Agonist activity at human CB1 receptor transfected in CHO cell membranes by [35S]GTPgammaS binding assay; assay type: functional
Cannabinoid receptor 1 [11] = target: T1, Cannabinoid receptor 1; experiment: Agonist activity at human CB1 receptor transfected in CHO cell membranes at 0.001 to 30 uM by [35S]GTPgammaS binding assay relative to CP55940; assay type: functional

T1 sequence (P21554 whole entry): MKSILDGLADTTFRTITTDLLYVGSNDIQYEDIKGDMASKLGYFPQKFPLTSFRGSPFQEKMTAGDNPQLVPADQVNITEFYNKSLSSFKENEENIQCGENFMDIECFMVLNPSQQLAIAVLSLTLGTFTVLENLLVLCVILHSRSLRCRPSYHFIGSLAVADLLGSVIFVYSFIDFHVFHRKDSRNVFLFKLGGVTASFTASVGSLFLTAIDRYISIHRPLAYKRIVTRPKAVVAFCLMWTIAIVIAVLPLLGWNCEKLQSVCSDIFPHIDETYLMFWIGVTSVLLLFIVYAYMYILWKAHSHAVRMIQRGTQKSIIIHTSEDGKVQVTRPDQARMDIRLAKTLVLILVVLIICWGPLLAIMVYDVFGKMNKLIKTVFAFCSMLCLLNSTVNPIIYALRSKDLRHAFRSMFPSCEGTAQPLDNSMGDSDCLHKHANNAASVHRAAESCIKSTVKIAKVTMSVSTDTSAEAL

Work on CCCCCn1cc(C(=O)NOCc2ccccc2)c(=O)c2ccc(Sc3ccccc3)cc21 yielded a pKi (Cannabinoid receptor 1 [1]) of 7.89, a Ratio Ki (Homo sapiens) of 0.7 and a pKi (Cannabinoid receptor 2 [2]) of 7.71.
With CCCCCn1cc(C(=O)NCCN2CCOCC2)c(=O)c2ccc(Sc3ccccc3)cc21 the pKi (Cannabinoid receptor 1 [1]) was 7.20, the Ratio Ki (Homo sapiens) was 0.5 and the pKi (Cannabinoid receptor 2 [2]) was 6.93.
CN(C)CCn1cc(C(=O)N[C@@H]2C(C)(C)C3CC[C@]2(C)C3)c(=O)c2ccc(F)cc21 showed a pKi (Cannabinoid receptor 2 [2]) of 8.10.
For CCCCCn1cc(C(=O)N[C@@H]2C(C)(C)C3CC[C@]2(C)C3)c(=O)c2ccc(F)cc21, the pKi (Cannabinoid receptor 1 [1]) was 8.40, the Ratio Ki (Homo sapiens) was 17 and the pKi (Cannabinoid receptor 2 [2]) was 9.52.
Compound CCCCCn1cc(C(=O)NCc2ccc(Cl)c(Cl)c2)c(=O)c2ccc(Br)cc21 has a pKi (Cannabinoid receptor 1 [1]) of 6.18, a Ratio Ki (Homo sapiens) of 5 and a pKi (Cannabinoid receptor 2 [2]) of 6.89.
CC1(C)C2CC[C@](C)(C2)[C@@H]1NC(=O)c1cnc2cc(F)ccc2c1O showed a pKi (Cannabinoid receptor 1 [1]) of less than 5.00 and a pKi (Cannabinoid receptor 2 [2]) of 6.02.
In the case of CC1(C)C2CC[C@](C)(C2)[C@@H]1NC(=O)c1cn(CCCCSc2ccccc2)c2cc(Sc3ccccc3)ccc2c1=O, the pKi (Cannabinoid receptor 1 [1]) was less than 5.00, the Ratio Ki (Homo sapiens) was greater than 1540 and the pKi (Cannabinoid receptor 2 [2]) was 8.19.
Compound CCCCCn1cc(C(=O)NC23CC4CC(CC(C4)C2)C3)c(=O)c2ccc(F)cc21 has a Ratio Ki (Homo sapiens) of 38.
Compound CCCCn1cc(C(=O)N[C@@H]2C(C)(C)C3CC[C@]2(C)C3)c(=O)c2ccc(F)cc21 has a pKi (Cannabinoid receptor 1 [1]) of 7.84, a Ratio Ki (Homo sapiens) of 17 and a pKi (Cannabinoid receptor 2 [2]) of 9.10.
CC1(C)C2CC[C@](C)(C2)[C@@H]1NC(=O)c1cn(CCCCO)c2cc(F)ccc2c1=O showed a pKi (Cannabinoid receptor 1 [1]) of 6.40, a Ratio Ki (Homo sapiens) of 26 and a pKi (Cannabinoid receptor 2 [2]) of 7.82.
Compound Cc1cccc(Cn2cc(C(=O)N[C@@H]3C(C)(C)C4CC[C@]3(C)C4)c(=O)c3ccc(Sc4ccccc4)cc32)c1 has a pKi (Cannabinoid receptor 1 [1]) of 6.17, a Ratio Ki (Homo sapiens) of 5 and a pKi (Cannabinoid receptor 2 [2]) of 6.86.
CCn1cc(C(=O)N[C@@H]2C(C)(C)C3CC[C@]2(C)C3)c(=O)c2ccc(F)cc21 showed a pKi (Cannabinoid receptor 1 [1]) of 6.02, a Ratio Ki (Homo sapiens) of 131 and a pKi (Cannabinoid receptor 2 [2]) of 8.14. The pEC50 (Cannabinoid receptor 2 [3]) was 7.76, the remaining at 1 h (CYP3A4) was 1% and the remaining at 3 h [4] was 92%. The microsomal CLint [5] was greater than 700 µL/min/mg, the microsomal CLint [6] was greater than 700 µL/min/mg and the Papp A→B at 2 h, 10 µM (MDR1 [7]) was 0.17 ×10⁻⁶ cm/s. The efflux ratio at 2 h, 10 µM (MDR1 [8]) was 1 and the Emax (Cannabinoid receptor 2 [9]) was 45%.
Work on CC1(C)C2CC[C@](C)(C2)[C@@H]1NC(=O)c1c[nH]c2cc(F)ccc2c1=O yielded a Ratio Ki (Homo sapiens) greater than 10.
For COCCn1cc(C(=O)N[C@@H]2C(C)(C)C3CC[C@]2(C)C3)c(=O)c2ccc(F)cc21, the pKi (Cannabinoid receptor 1 [1]) was 6.53, the Ratio Ki (Homo sapiens) was 54 and the pKi (Cannabinoid receptor 2 [2]) was 8.26.
CCCn1cc(C(=O)N[C@@H]2C(C)(C)C3CC[C@]2(C)C3)c(=O)c2ccc(Sc3ccccc3)cc21 gave a pKi (Cannabinoid receptor 1 [1]) of 7.96, a Ratio Ki (Homo sapiens) of 31 and a pKi (Cannabinoid receptor 2 [2]) of 9.40.
For Cn1cc(C(=O)N[C@@H]2C(C)(C)C3CC[C@]2(C)C3)c(=O)c2ccc(F)cc21, the pKi (Cannabinoid receptor 1 [1]) was less than 5.00, the Ratio Ki (Homo sapiens) was greater than 106 and the pKi (Cannabinoid receptor 2 [2]) was 7.03.
Compound CCCCCn1cc(C(=O)NC23CC4CC(CC(C4)C2)C3)c(=O)c2ccc(Sc3ccccc3)cc21 has a Ratio Ki (Homo sapiens) of 3.3.
O=C(NN1CCCCC1)c1cn(-c2ccc(F)cc2)c2cc(Sc3ccccc3)ccc2c1=O showed a pKi (Cannabinoid receptor 1 [1]) of less than 5.00 and a pKi (Cannabinoid receptor 2 [2]) of less than 5.00.
With COCCn1cc(C(=O)N[C@@H]2C(C)(C)C3CC[C@]2(C)C3)c(=O)c2ccc(Sc3ccccc3)cc21 the pKi (Cannabinoid receptor 1 [1]) was 7.62, the Ratio Ki (Homo sapiens) was 22 and the pKi (Cannabinoid receptor 2 [2]) was 8.96.
Compound CCCn1cc(C(=O)N[C@@H]2C(C)(C)C3CC[C@]2(C)C3)c(=O)c2ccc(F)cc21 has a pKi (Cannabinoid receptor 1 [1]) of 6.71, a Ratio Ki (Homo sapiens) of 57 and a pKi (Cannabinoid receptor 2 [2]) of 8.54.
For CCCCCn1cc(C(=O)NN(C)C)c(=O)c2ccc(Sc3ccccc3)cc21, the pKi (Cannabinoid receptor 1 [1]) was 7.06, the Ratio Ki (Homo sapiens) was 1.1 and the pKi (Cannabinoid receptor 2 [2]) was 7.11.
Work on CCCCCn1cc(C(=O)NOC)c(=O)c2ccc(Sc3ccccc3)cc21 yielded a pKi (Cannabinoid receptor 1 [1]) of 6.31, a Ratio Ki (Homo sapiens) of 1.4 and a pKi (Cannabinoid receptor 2 [2]) of 6.47.
CCCCCn1cc(C(=O)NCc2ccc(Cl)c(Cl)c2)c(=O)c2ccc(Sc3ccccc3)cc21 gave a pKi (Cannabinoid receptor 1 [1]) of 6.38, a Ratio Ki (Homo sapiens) of less than 0.04 and a pKi (Cannabinoid receptor 2 [2]) of less than 5.00. For the same compound, the pEC50 (Cannabinoid receptor 1 [10]) was 6.10, the Emax (Cannabinoid receptor 1 [11]) was 55.8% and the remaining at 1 h (CYP3A4) was 25%. The remaining at 3 h [4] was 100%, the microsomal CLint [5] was greater than 700 µL/min/mg and the microsomal CLint [6] was greater than 700 µL/min/mg. For the same compound, the Papp A→B at 2 h, 10 µM (MDR1 [7]) was 0.14 ×10⁻⁶ cm/s and the efflux ratio at 2 h, 10 µM (MDR1 [8]) was 0.4.
CCCCCn1cc(C(=O)NN2CCCCC2)c(=O)c2ccc(Sc3ccccc3)cc21 gave a pKi (Cannabinoid receptor 1 [1]) of 7.54, a Ratio Ki (Homo sapiens) of 2.2 and a pKi (Cannabinoid receptor 2 [2]) of 7.88.
For CC1(C)C2CC[C@](C)(C2)[C@@H]1NC(=O)c1cn(CCCCO)c2cc(Sc3ccccc3)ccc2c1=O, the pKi (Cannabinoid receptor 1 [1]) was 7.41, the Ratio Ki (Homo sapiens) was 15 and the pKi (Cannabinoid receptor 2 [2]) was 8.60.
For O=C(NN1CCCCC1)c1cn(-c2ccc(Cl)cc2)c2cc(F)ccc2c1=O, the pKi (Cannabinoid receptor 1 [1]) was less than 5.00 and the pKi (Cannabinoid receptor 2 [2]) was less than 5.00.
Compound Cn1cc(C(=O)N[C@@H]2C(C)(C)C3CC[C@]2(C)C3)c(=O)c2ccc(Sc3ccccc3)cc21 has a pKi (Cannabinoid receptor 1 [1]) of 5.73, a Ratio Ki (Homo sapiens) of 117 and a pKi (Cannabinoid receptor 2 [2]) of 7.80.
In the case of CCCCCn1cc(C(=O)NC(C)C)c(=O)c2ccc(Sc3ccccc3)cc21, the pKi (Cannabinoid receptor 1 [1]) was 7.68, the Ratio Ki (Homo sapiens) was 1.4 and the pKi (Cannabinoid receptor 2 [2]) was 7.83.
Work on Cc1cccc(Cn2cc(C(=O)N[C@@H]3C(C)(C)C4CC[C@]3(C)C4)c(=O)c3ccc(F)cc32)c1 yielded a pKi (Cannabinoid receptor 1 [1]) of less than 5.00, a Ratio Ki (Homo sapiens) greater than 317 and a pKi (Cannabinoid receptor 2 [2]) of 7.50.
CCCCCn1cc(C(=O)N[C@@H]2C(C)(C)C3CC[C@]2(C)C3)c(=O)c2ccc(Sc3ccccc3)cc21 gave a pKi (Cannabinoid receptor 1 [1]) of 8.61, a Ratio Ki (Homo sapiens) of 27.2 and a pKi (Cannabinoid receptor 2 [2]) of 10.05.
Work on CCCCCn1cc(C(=O)N2CCC[C@H]2C(N)=O)c(=O)c2ccc(Sc3ccccc3)cc21 yielded a pKi (Cannabinoid receptor 1 [1]) of 5.83, a Ratio Ki (Homo sapiens) of 6.5 and a pKi (Cannabinoid receptor 2 [2]) of 6.64.
Compound C=Cn1cc(C(=O)N[C@@H]2C(C)(C)C3CC[C@]2(C)C3)c(=O)c2ccc(F)cc21 has a pKi (Cannabinoid receptor 1 [1]) of 5.45, a Ratio Ki (Homo sapiens) of 235 and a pKi (Cannabinoid receptor 2 [2]) of 7.82.
With CCCCCn1cc(C(=O)NC2CN3CCC2CC3)c(=O)c2ccc(Sc3ccccc3)cc21 (centres undefined) the pKi (Cannabinoid receptor 1 [1]) was 6.82, the Ratio Ki (Homo sapiens) was 1.7 and the pKi (Cannabinoid receptor 2 [2]) was 7.05.
In the case of CCCCCn1cc(C(=O)NCc2ccc(Cl)c(Cl)c2)c(=O)c2ccc(-c3ccccc3)cc21, the pKi (Cannabinoid receptor 1 [1]) was 6.41, the Ratio Ki (Homo sapiens) was less than 0.04 and the pKi (Cannabinoid receptor 2 [2]) was less than 5.00.
CCn1cc(C(=O)N[C@@H]2C(C)(C)C3CC[C@]2(C)C3)c(=O)c2ccc(Sc3ccccc3)cc21 gave a pKi (Cannabinoid receptor 1 [1]) of 6.74, a Ratio Ki (Homo sapiens) of 42 and a pKi (Cannabinoid receptor 2 [2]) of 8.36.
With CCCCCn1cc(C(=O)NC(CC)CO)c(=O)c2ccc(Sc3ccccc3)cc21 (centres undefined) the pKi (Cannabinoid receptor 1 [1]) was 7.24, the Ratio Ki (Homo sapiens) was 2.9 and the pKi (Cannabinoid receptor 2 [2]) was 7.70.
For CCCCn1cc(C(=O)N[C@@H]2C(C)(C)C3CC[C@]2(C)C3)c(=O)c2ccc(Sc3ccccc3)cc21, the pKi (Cannabinoid receptor 1 [1]) was 8.33, the Ratio Ki (Homo sapiens) was 31 and the pKi (Cannabinoid receptor 2 [2]) was 10.00.
CN(C)CCn1cc(C(=O)N[C@@H]2C(C)(C)C3CC[C@]2(C)C3)c(=O)c2ccc(Sc3ccccc3)cc21 showed a pKi (Cannabinoid receptor 1 [1]) of 7.54, a Ratio Ki (Homo sapiens) of 23 and a pKi (Cannabinoid receptor 2 [2]) of 8.89.
